RanGTP-Imp inh – inhibitors of RanGTP-importin-beta interaction, primary screen, biochemical, FRET, CFP-Ran, YFP-importin-beta, homogeneous; AID 2216, 2009; inhibition, % (concentration not given with the values); cell-free CFP-Ran/YFP-importin-beta FRET ratio; 300,000 compounds, 1.1% hits; Ran GTPase (GTP-bound) - importin-beta complex;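 active = more than half of the replicate wells show a fall in the fluorescence ratio signal beyond about 16%, limit read from the data, passing the limit was not always enough; inconclusive = exactly half of the replicate wells pass the set limit; inactive = fewer than half of replicates pass the limit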;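 note: 0% = DMSO wells and 100% = Ran loaded with GDP instead of GTP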
Runt-SMMHC FRET – inhibitors of RUNX1 Runt–CBFb-SMMHC binding, primary screen, biochemical, FRET, Cerulean-Runt, Venus-CBFb-SMMHC, uHTS | Runt-related transcription factor 1 (Homo sapiens) + Core-binding factor subunit beta … | Cerulean-Runt/Venus-CBFb-SMMHC FRET ratio 530/480, 1 h | inhibition, % at 20 µM | 220,000 compounds, 0.74% hits | AID 1434, 2008;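 active = mean inhibition across duplicate retests at 20 µM reaching about 50%, limit read from the data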;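 note: 0% = DMSO wells and 100% = wells with excess untagged CBFb-SMMHC; inhibitors lower the FRET ratio by blocking Runt binding to CBFb-SMMHC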
Hck-Nef inh – inhibitors of Nef-activated human Hck kinase, primary screen, biochemical, Z-Lyte FRET, 384-well, Hck-YEEI; Tyrosine-protein kinase HCK (Homo sapiens), P08631; Recombinant Hck-YEEI plus Nef, Z-Lyte FRET kinase assay; inhibition, % at 20 µM; 220,000 compounds, 0.68% hits; AID 463187, 2010;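 active = Hck-Nef kinase inhibition above about 50%, limit read from the data; inactive = inhibition below that limit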;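 note: 0% = DMSO with Hck plus Nef and 100% = Hck alone without Nef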
Runt-CBFb FRET – inhibitors of RUNX1 Runt–CBFb binding, primary screen, biochemical, FRET, Cerulean-Runt, Venus-CBFb, uHTS; Runt-related transcription factor 1 (Homo sapiens) + Core-binding factor subunit beta …; Cerulean-Runt/Venus-CBFb FRET ratio 530/480, 1 h; inhibition, % at 20 µM; 220,000 compounds, 0.46% hits; AID 1496, 2009;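 active = inhibition over about 50% at 20 µM in the single-dose screen, limit read from the data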;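 note: 0% = DMSO wells and 100% = excess unlabeled CBFb competitor control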
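Measured by: fluorescence energy transfer, 422 nm excitation, 530/480 nm emission; test system: Cerulean-tagged RUNX1 Runt domain (FRET donor) fusion protein; buffer or medium: Tris pH 7.5 buffer with BSA; compound: one dose, 20 µM compound, 1% DMSO; times: two 1 h room-temperature incubations shielded from light; benchmarks: unlabeled CBFb 5 µM, positive control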
pCIP destab – p/CIP-EGFP fusion destabilizers, primary screen, fluorescence, F442A cells. 290,000 compounds, 0.01% hits. Q05BA5. 16 h. decrease of EGFP signal, % at 10 µM;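 active = EGFP signal decrease of at least 30% at 10 µM or well 3 SD below plate mean, unless failing retest; inactive = the rest, including hits failing retest or dose response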
DSG3 Ab inh – inhibitors of pemphigus antibody binding to DSG3, primary screen, biochemical, bead-based, flow cytometry, scFv-GFP. Desmoglein-3 (Homo sapiens), P32926. DSG3-coupled beads, scFv-anti-DSG3-GFP binding; hits give low values. binding (percent of control), % at 10 µM. 310,000 compounds, 0.48% hits. AID 588358, 2011;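 active = binding more than 3 SD below its plate's average and above zero; inconclusive = below that plate limit but binding exactly zero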;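 note: hits lower antibody fragment binding to DSG3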
Target sequence (P32926 whole entry, looked up, the tested form may be a part): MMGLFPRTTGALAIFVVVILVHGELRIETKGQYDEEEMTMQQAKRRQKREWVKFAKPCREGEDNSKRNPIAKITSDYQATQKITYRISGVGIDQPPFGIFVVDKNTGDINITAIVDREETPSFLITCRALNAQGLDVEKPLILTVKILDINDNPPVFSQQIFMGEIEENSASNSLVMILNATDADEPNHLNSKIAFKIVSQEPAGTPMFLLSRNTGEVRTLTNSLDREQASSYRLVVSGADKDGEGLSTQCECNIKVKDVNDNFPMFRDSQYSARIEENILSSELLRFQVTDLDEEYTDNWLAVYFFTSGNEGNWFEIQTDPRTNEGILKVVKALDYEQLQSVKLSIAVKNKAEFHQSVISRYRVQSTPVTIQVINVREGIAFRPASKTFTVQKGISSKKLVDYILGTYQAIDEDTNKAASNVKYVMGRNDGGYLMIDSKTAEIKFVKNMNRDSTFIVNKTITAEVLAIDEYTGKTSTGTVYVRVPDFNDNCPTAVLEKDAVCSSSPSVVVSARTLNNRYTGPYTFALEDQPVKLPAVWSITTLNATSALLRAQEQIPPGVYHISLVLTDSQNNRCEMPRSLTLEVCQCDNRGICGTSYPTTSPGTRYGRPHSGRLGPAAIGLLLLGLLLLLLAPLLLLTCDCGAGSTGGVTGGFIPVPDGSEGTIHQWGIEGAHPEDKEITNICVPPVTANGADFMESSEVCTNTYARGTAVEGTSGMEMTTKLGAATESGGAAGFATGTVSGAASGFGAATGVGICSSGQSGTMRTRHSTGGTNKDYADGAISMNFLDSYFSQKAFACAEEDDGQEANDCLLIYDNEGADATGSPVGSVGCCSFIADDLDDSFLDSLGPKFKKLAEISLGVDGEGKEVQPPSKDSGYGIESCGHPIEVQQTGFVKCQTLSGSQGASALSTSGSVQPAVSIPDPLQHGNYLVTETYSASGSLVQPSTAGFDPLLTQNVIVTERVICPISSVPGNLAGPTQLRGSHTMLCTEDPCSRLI
Hck Nef conf – retest of Hck:Nef kinase inhibitor hits, confirmation, biochemical, Z-Lyte FRET, 384-well, p-Tyr peptide counterscreen | shares compounds with Hck-Nef inh | calls only at 10 µM | Recombinant Hck-YEEI:Nef, Z-Lyte FRET kinase assay | 1,300 compounds, 28% hits;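 active = average inhibition of at least 50%, with Z-scores no higher than 3 in both the phospho-tyrosine peptide and fluorescence counterscreens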
* hit, by the source's call; i = inactive; ? = inconclusive; · = not tested or not shown; + = active, no number. Sampled rows, rich in hits. Any-hit rate of the full collection: about 2.1%.

SMILES	RanGTP-Imp inh	Runt-SMMHC FRET	Hck-Nef inh	Runt-CBFb FRET	pCIP destab	DSG3 Ab inh	Hck Nef conf
CC1=CC(C)C2(COC(=O)Nc3ccccc3)COC(C)C1C2C (configuration not stated)	-3.7	2.1	19.0	-0.5	-0.2	108.5	·
N=c1c(S(=O)(=O)c2ccc(Br)cc2)cc2c(=O)n3ccccc3nc2n1Cc1ccccc1	0.4	·	·	·	3.1	94.2	·
Cc1cc(=O)oc2cc(OC(=O)c3ccco3)ccc12	2.7	20.5	126.5*	12.4	-12.4	95.6	i
Cc1ccc([N+](=O)[O-])cc1N=Nc1c(-c2ccc([N+](=O)[O-])cc2)[nH]n(C(N)=S)c1=O	8.2	-15.9	81.7*	-1.1	-24.3	103.0	+
CCn1c(O)c(/C=N/n2cnnc2)sc1=S	1.2	2.7	-1.8	20.4	-15.8	102.2	·
Cc1ccc(-n2c(O)c(C=Nc3ccccc3-c3n[nH]c(=S)[nH]c3=O)c3ccccc3c2=O)c(C)c1	3.6	3.2	73.1*	1.6	-20.0	101.8	+
CCOC(=O)C1CCCN(C(=O)CCc2nc3sc4c(c3c(=O)[nH]2)CCCC4)C1 (configuration not stated)	·	·	·	·	·	97.6	·
O=C(O)c1ccc(-n2cccc2/C=N\NC(=O)c2cc3cc(Br)ccc3o2)cc1	-3.5	-6.9	53.9*	8.5	-6.8	86.7	i
COc1cc(NS(=O)(=O)c2ccc(-n3cccn3)cc2)cc(OC)c1	·	·	·	·	·	101.8	·
CCn1nc(NC(=O)C2CCCO2)c2cc3cccc(C)c3nc21 (configuration not stated)	57.7*	81.0*	55.1*	48.2	0.7	90.3	i
O=C(CSc1nnc(SCc2ccc(Cl)cc2)s1)N/N=C/c1ccccc1C(=O)O	-2.9	-4.3	21.0	-1.5	1.3	99.2	·
N=c1c(S(=O)(=O)c2ccccc2)cc2c(=O)n3ccccc3nc2n1C1CCCCC1	·	·	·	·	·	100.3	·
CN=C(Nc1cc(C)nn1CCC#N)c1ccc(F)cc1	2.4	-3.6	-0.6	-0.8	-21.6	97.8	·
Cn1c(N/N=C2\CCCc3ccccc32)nc2c1c(=O)n(Cc1ccc(F)cc1)c(=O)n2C	5.3	-0.3	56.3*	-1.6	-12.7	87.8	i
Cc1ccc(C(=O)Nc2ncc(C)s2)o1	3.6	-1.1	2.0	0.6	3.9	104.8	·
N#CCN(CC#N)C(=O)C1c2ccccc2Oc2ccccc21	-0.1	·	·	·	3.8	106.8	·
COc1ccc(S(=O)(=O)N2CCCC2CNC(=O)C(=O)Nc2ccc(C)cc2)cc1 (configuration not stated)	-1.4	·	·	·	·	103.9	·
O=C(O)COc1ccc(/C=N/NC(=O)c2ccc(-c3csc(Nc4ccc(Cl)cc4)n3)cc2)cc1	1.8	-103.2	75.0*	28.4	0.5	30.6*	+
COc1ccccc1NS(=O)(=O)c1cccc(NC(=O)c2sc3ccccc3c2Cl)c1	1.3	-0.9	154.2*	0.6	-11.4	102.0	i
COc1cc(NC(=O)c2cccs2)c(OC)cc1NC(=O)CCC(=O)Nc1ccc2ncccc2c1	2.2	-14.5	65.3*	-4.2	-1.6	80.9	i
c1ccc(-c2cc(-c3nnc4n3N=C(c3ccc5ccccc5c3)CS4)[nH]n2)cc1	-2.3	-6.0	53.7*	-2.1	-16.9	103.8	+
CCOc1cc(/C=N/NC(=O)c2ccc(-c3csc(Nc4ccc(C)cc4)n3)cc2)ccc1OCC(=O)O	·	13.3	51.6*	24.4	0.0	·	i
C(=C\c1ccco1)/c1ccc2ccccc2n1	2.1	-17.2	53.7*	8.2	0.1	102.4	i
CCOC(=O)Cn1ncc2c3ccccc3n(CC(=O)OCC)c2c1=O	7.1	·	·	·	-1.6	105.3	·
Cc1cccc(NC(=O)CCS(=O)(=O)c2ccc3c(c2)NC(=O)CS3)n1	21.7	·	·	·	4.9	103.1	·
SMILES	RanGTP-Imp inh	Runt-SMMHC FRET	Hck-Nef inh	Runt-CBFb FRET	pCIP destab	DSG3 Ab inh	Hck Nef conf
O=C(Nc1ccccn1)c1cccs1	2.6	-8.8	0.1	1.4	1.6	106.9	·
O=C(CCc1ccccc1)Nc1ccccc1	1.3	·	14.6	·	5.5	90.5	·
O=C(Nc1cccc(S(=O)(=O)NC2=NCCC2)c1)c1cc(-c2ccco2)nc2ccccc12	-6.1	-6.7	86.5*	9.1	-7.4	64.0	+
Cc1cccc(NC(=O)CSc2nc(COc3ccccc3)nc3ccccc23)c1C	-0.5	-9.3	60.5*	-5.1	-9.9	102.1	i
O=C(NN1C(=O)/C(=C/C=C/c2ccco2)SC1=S)c1ccccc1O	-0.9	-5.6	82.6*	26.9	-0.5	79.4	+
O=c1c2ccccc2sn1-c1ccc(F)cc1	·	·	·	·	·	42.5*	·
COc1ccc(N2CCN(S(=O)(=O)CCNC(=O)C3CC3)CC2)cc1	-4.4	·	·	·	·	102.8	·
COc1ccc(-c2cc(-c3ccco3)[nH]c(=O)c2C#N)cc1OC	8.1	29.4	53.4*	14.6	-23.6	88.4	i
Nc1nc(N)nc(-c2ccccc2-c2nc(N)nc(N)n2)n1	3.0	-5.1	3.2	2.4	-7.7	74.0*	·
Cc1cc(Br)cc2c1N(C)C(=O)C2(c1ccc(O)cc1)c1ccc(O)cc1	1.5	·	·	·	·	102.8	·
Cc1ccc(C2=NN(C(=O)CSc3nc4ncc(Cl)cc4[nH]3)C(c3ccco3)C2)cc1 (configuration not stated)	0.4	26.5	76.6*	18.5	-4.7	101.9	i
CC(C)C[C@H](NC(=O)C1CCN(S(=O)(=O)c2ccccc2)CC1)C(=O)NCc1ccncc1	1.3	·	·	·	-12.3	·	·
OCCNc1ncnc2c1nnn2Cc1ccccc1Cl	·	·	·	·	·	95.2	·
Cc1cc(C)c(OCC(=O)NCCCn2nc(C)cc2C)c(C)c1	·	·	·	·	·	104.0	·
Nc1c(C(=O)N/N=C/c2ccccc2)cnn1-c1ccccc1	2.0	0.1	67.9*	0.6	-4.8	117.1	i
Cc1sc(NC(=O)CSc2n[nH]c(N)n2)c(C#N)c1C	·	·	·	·	·	119.3	·
